PGC1a acetyl inh: lowers PGC1a acetylation signal in U2OS cells. AlphaScreen anti-acetyl-lysine; with virally co-expressed GCN5 acetyltransferase. inhibition, % at 15.6 µM. hit rate 0.17% among 350,000;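 active = every replicate shows inhibition of at least 40%; inconclusive = mean inhibition at least 40% but some replicate below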;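 also: 0% = neutral control wells and 100% = positive control wells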
PAX8 reporter: lowers PAX8-driven luciferase in RMG-I cells; RMG-I TPO-luciferase reporter, SteadyGlo, 24 h; inhibition, % at 12.6 µM; hit rate 1.2% among 360,000; AID 652154;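 active = mean replicate inhibition at least 60% with every replicate also reaching 60%; inconclusive = only one of the two criteria is met; inactive = mean below 60% and not all replicates reaching 60%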;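 also: luciferase light reporting Pax8 driven TPO promoter activity; plate controls were median of neutral control wells for no effect and mitoxantrone controls for full effect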
HIV Env fusion: blocks HIV Env-driven cell-cell fusion; inhibition, % at 12.3 µM; hit rate 1.1% among 360,000; AID 651610; HeLa-JRFL Env/CEM21 cell fusion, luciferase;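 active = mean replicate inhibition score of at least 50 and every replicate individually at or above 50; inconclusive = only one of the two criteria met; inactive = mean below 50 and not all replicates reaching 50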;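 also: 0% = plate neutral controls and 100% = maraviroc near 300 nM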
CFTR F508del cor: CFTR F508del correction in bronchial cells. CFBE cells, YFP halide quenching; stimulated with forskolin plus potentiator P3; % fluorescence drop versus neutral controls. activity (quench increase), % at 7.58 µM. hit rate 0.36% among 350,000;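 active = mean added fluorescence quench of at least 8% versus neutral control, with both replicates also reaching 8%; inconclusive = only one of the mean or replicate conditions met; inactive = mean below 8% and not both replicates reaching 8%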;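 also: cells transiently co-express mutant CFTR-F508del with the halide-sensitive YFP; corrector assay measuring rescue of mutant channel to the surface after 24 h compound exposure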
EWS-Fli block: inhibitors of EWS/Fli oncoprotein transcriptional activity; A673 NR0B1-luciferase reporter, viability-normalised; inhibition, % at 12.6 µM; hit rate 0.67% among 350,000; AID 651661;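 active = mean inhibition of at least 50% after viability correction, with every replicate also passing that limit; inconclusive = mean reaches 50% but only one of two replicates passes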;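 also: firefly luciferase signal divided by Alamar Blue viability fluorescence both relative to DMSO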
FN deposit inh: fibronectin deposition inhibition. AH1F fibroblasts, Alexa488-fibronectin deposition fluorescence, overnight. inhibition, % at 12.6 µM. hit rate 0.086% among 350,000;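 active = mean inhibition across replicates of 30% or more, regardless of how many single replicates reach that level; inconclusive = mean under 30% yet at least half of replicates reach 30%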;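 also: positive control wells lacked labelled fibronectin entirely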
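Material: AH1F fibroblast monolayer depositing Alexa488-labelled fibronectin into matrix | Input: 10000 AH1F cells/well | Medium: DMEM plus 2% serum, read in PBS | Reagent: Alexa488-fibronectin, 24 nM final in well | Compound dosing: One dose per compound, pinned | Schedule: 1 h adhesion, overnight exposure | Measured by: Fluorescence at 485 nm excitation, 525 nm emission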
* marks the source's active call; other numbers are inactive results; u = inconclusive; x = no result shown; ! = not active in a repeat; [ ] = dose if it differs, or a comment. This is a sample that favours compounds with a hit; in the whole collection about 2.3% have one here.

SMILES | PGC1a acetyl inh | PAX8 reporter | HIV Env fusion | CFTR F508del cor | EWS-Fli block | FN deposit inh
C[C@@H]1CN([C@@H](C)CO)C(=O)Cc2cc(NC(=O)Nc3ccc4c(c3)OCO4)ccc2O[C@H]1CN(C)CC1CCCCC1 | -9.0 | 82.5* | 16.6[16.7 µM] | 1.2 | 2.0 | x
C[C@@H]1CCCCO[C@H](CN(C)C(=O)Nc2ccc(F)cc2)[C@@H](C)CN([C@@H](C)CO)C(=O)c2cc(NC(=O)Nc3ccc(C(F)(F)F)cc3)ccc2O1 | -1.0 | 95.1* | 12.5[16.7 µM] | 0.8 | -1.1 | x
Cc1cccc(COCC(CC(C)C)N2CCN(C(=O)c3ccc(C(C)(C)C)cc3)CCC2=O)c1 (stereo not drawn) | 9.7 | 4.5 | 59.8* | -0.8 | 6.4 | -1.0
CC(=NNC(=O)c1ccncc1)c1ccc2ccccc2c1O | -12.7 | 39.2 | 39.1 | 24.7* | -7.2 | 10.0
O=[N+]([O-])c1cccc(NC(=S)NCc2ccncc2)c1 | 7.6 | 6.9 | 38.3 | 0.9 | -12.1 | -19.2
CCOC(=O)CCS(=O)(=O)c1nc(-c2ccccc2)cc(C(F)(F)F)n1 | 67.6* | x | x | x | x | x
CC1=C([C@H](O)CCc2ccccc2)[C@H](CO)n2c(=O)n(-c3ccccc3)c(=O)n2C1 | 9.9 | x | -3.8[16.7 µM] | -3.2 | -1.3 | x
CCOc1ccc(Br)cc1CC(=O)O | 8.2 | x | x | x | x | x
COc1ccc(S(=O)(=O)Nc2ccc3c(c2)C(=O)N([C@@H](C)CO)C[C@H](C)[C@@H](CN(C)S(C)(=O)=O)OCCCC[C@@H](C)O3)cc1 | 5.5 | 6.7 | -2.6[16.7 µM] | 0.2 | -11.3 | x
CCCC(=O)N1CC2(C1)CN(C(=O)C1CCCCC1)[C@@H](CO)c1[nH]c3cc(OC)ccc3c12 | x | 14.0 | x | 0.4 | -2.4 | x
c1nc(CCO[C@H]2CCCCO2)cc2cc3c(cc12)OCO3 | x | 4.8 | 13.7 | -2.9 | 75.0* | -1.6
Cc1c(C(=O)NC(=S)Nc2ccccc2N2CCCC2)cccc1[N+](=O)[O-] | x | 13.5 | -30.1 | x | 77.4* | x
CC(C)CNC(=O)COC(=O)c1c2c(nc3ccccc13)/C(=C\c1cccs1)CC2 | 18.0 | -59.6 | 2.0 | 2.0 | -60.3 | -9.0
C[C@H](CO)N1C[C@H](C)[C@H](CN(C)Cc2cccc(F)c2)Oc2ncc(C#CCc3ccccc3)cc2C1=O | 4.0 | x | x | -0.5 | 11.7 | -9.8
C[C@H](CO)N1C[C@H](C)[C@@H](CN(C)C(=O)Nc2ccnc(N3CCOCC3)c2)OCc2cnnn2CCCC1=O | -5.9 | 90.8*! | -1.1 | 0.3 | 7.3 | 3.0
CO[C@H]1CN(C)C(=O)c2ccc(NC(C)=O)cc2OC[C@@H](C)N(Cc2ccccc2F)C[C@H]1C | -3.6 | -7.1 | 6.4[16.7 µM] | 1.6 | -1.7 | 1.2
O=C(CCc1ccccc1)NCC(c1ccco1)N1CCc2ccccc21 (stereo not drawn) | x | 43.4 | 37.8 | 14.3* | u | 3.2
Cc1cccc(S(=O)(=O)N2CC[C@@H]3[C@H](CO)N(C)c4ccc(-c5ccc(C#N)cc5)cc4[C@@H]32)c1 | -10.3 | 89.3* | x | 4.9 | 4.5 | 9.6
CN(C)C(=O)c1ccc(-c2ccc3c(c2)[C@H]2[C@H](CCN2C(=O)C2CCOCC2)[C@@H](CO)N3C)cc1 | -8.6 | 11.0 | x | 0.1 | -8.9 | -7.3
COc1ccc(-c2cc(-c3ccccc3)c(C#N)c(S(C)(=O)=O)n2)cc1 | 20.5 | 92.7* | -100.7 | x | x | 9.0
CC1(C(=O)N/N=C/c2ccc3c(c2)OCO3)CC1(Br)Br (stereo not drawn) | x | -7.8 | 103.5* | -1.1 | -9.4 | 3.0
C[C@H]1CCCCO[C@@H](CN(C)Cc2ccc(C(=O)O)cc2)[C@@H](C)CN([C@@H](C)CO)C(=O)c2cc(NS(=O)(=O)c3ccccc3)ccc2O1 | 4.5 | -5.4 | -5.5[16.7 µM] | -0.2 | -6.9 | -0.8
O=C(Nc1ccc(F)cc1)N1CCCCN2[C@@H](CO)[C@@H](c3ccc(-c4cccc(F)c4)cc3)[C@@H]2C1 | -18.2 | 105.9* | x | -2.9 | 72.4* | x
COc1ccc(NC(=O)C2CCN(c3nc(C)nc4c3CCC4)CC2)cc1 | x | 18.6 | 54.2* | x | x | -1.1
C[C@@H]1CN([C@H](C)CO)C(=O)Cc2cc(NC(=O)Nc3cccc4ccccc34)ccc2O[C@@H]1CN(C)Cc1ccc(Oc2ccccc2)cc1 | -11.4 | 31.0 | -52.2[16.7 µM] | -1.4 | 6.9 | x
COc1ccc2cc(CN(CC3CCCO3)C(=S)Nc3ccccc3)c(=O)[nH]c2c1 (stereo not drawn) | x | 18.7 | 5.2 | 10.3* | 43.3 | 12.5
